32 molecules from ChEMBL document CHEMBL1139344, “Antagonists of the human A(2A) adenosine receptor. 4. Design, synthesis, and preclinical evaluation of 7-aryltriazolo[4,5-d]pyrimidines” (J Med Chem, 2009) can be followed below.

In brackets after ≈: the same amount, converted by molar mass. Activity calls are given as the source filed them. The rule behind the calls is not given here. Bounds are passed on as bounds.

The target of one data set is T1, Adenosine receptor A2b (Homo sapiens, UniProt P29275).
T1 sequence (P29275 whole entry): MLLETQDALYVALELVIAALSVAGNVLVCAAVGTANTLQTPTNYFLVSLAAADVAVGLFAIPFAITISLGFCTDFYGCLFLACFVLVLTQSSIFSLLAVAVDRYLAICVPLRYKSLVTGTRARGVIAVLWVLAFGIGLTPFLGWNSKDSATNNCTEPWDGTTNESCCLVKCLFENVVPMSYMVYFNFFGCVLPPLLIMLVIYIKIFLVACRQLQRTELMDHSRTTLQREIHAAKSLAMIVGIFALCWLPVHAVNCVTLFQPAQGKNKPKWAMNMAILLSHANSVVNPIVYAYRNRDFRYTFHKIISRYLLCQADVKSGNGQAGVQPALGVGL
Put plainly: Displacement of radioligand from human recombinant adenosine A2B receptor at 21 degC after 60 mins by cell-based microplate scintillation counting.

The next data set has as its target T2, Adenosine receptor A1 (Homo sapiens, UniProt P30542).
T2 sequence (P30542 whole entry): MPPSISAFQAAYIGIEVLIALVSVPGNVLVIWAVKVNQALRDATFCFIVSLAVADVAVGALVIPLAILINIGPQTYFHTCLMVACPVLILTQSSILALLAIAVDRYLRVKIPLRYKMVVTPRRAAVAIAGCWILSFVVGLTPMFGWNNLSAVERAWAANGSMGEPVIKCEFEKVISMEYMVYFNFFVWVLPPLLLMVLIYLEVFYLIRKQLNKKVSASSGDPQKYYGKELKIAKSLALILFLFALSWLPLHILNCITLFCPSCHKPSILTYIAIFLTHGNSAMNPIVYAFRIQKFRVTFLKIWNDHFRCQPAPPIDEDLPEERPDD
Put plainly: Displacement of radioligand from human recombinant adenosine A1 receptor at 21 degC after 90 mins by cell-based microplate scintillation counting.

The next data set deals with Adenosine receptor A2a (Homo sapiens, UniProt P29274). As to the kind of experiment: Displacement of radioligand from human recombinant adenosine A2A receptor at 21 degC after 90 mins by cell-based microplate scintillation counting.
Another data set deals with T3, Adenosine receptor A3 (Homo sapiens, UniProt P0DMS8).
T3 sequence (P0DMS8 whole entry): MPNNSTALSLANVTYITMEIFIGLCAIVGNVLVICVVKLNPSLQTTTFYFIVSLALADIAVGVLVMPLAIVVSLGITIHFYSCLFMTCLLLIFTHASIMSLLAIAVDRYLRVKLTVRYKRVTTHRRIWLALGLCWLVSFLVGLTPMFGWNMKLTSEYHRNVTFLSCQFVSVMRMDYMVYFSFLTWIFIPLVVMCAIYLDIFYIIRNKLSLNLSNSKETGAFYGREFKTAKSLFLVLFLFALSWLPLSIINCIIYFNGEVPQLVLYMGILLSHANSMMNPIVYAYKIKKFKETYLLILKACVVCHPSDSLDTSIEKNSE
As to the kind of experiment: Displacement of radioligand from human recombinant adenosine A3 receptor at 21 degC after 60 mins by cell-based microplate scintillation counting.

Data set [1] in a line: Aqueous solubility in phosphate buffered saline. The format is physicochemical.
A further data set relates to Rattus norvegicus. As to the kind of experiment: Reversal of haloperidol-induced hypolocomotion in Sprague-Dawley rat assessed as time spent for locomotor activity at 30 mg/kg, po administered 120 mins prior and measured for 60 mins. Format: functional, organism-based. On the set-up: dose 30 mg/kg.
For the next data set, the system named is Liver microsomes. As to the kind of experiment: Metabolic stability in rat liver microsomes after 30 mins. The format is ADME, Microsome. The following applies: 0.5 h. In outline:
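Turnover by rodent liver microsomes measured as percent turnover after 30 min.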
In general terms: Liver microsomes are a subcellular fraction often used to study metabolism.

For another data set, the system named is Mus musculus. As to the kind of experiment: Reversal of haloperidol-induced hypolocomotion in TO mouse assessed as time spent for locomotor activity at 30 mg/kg, po administered 15 mins prior and measured for 60 mins. Also on record: dose 30 mg/kg. Format: functional, organism-based.

Chain of Adenosine receptor A2a (P29274 whole entry): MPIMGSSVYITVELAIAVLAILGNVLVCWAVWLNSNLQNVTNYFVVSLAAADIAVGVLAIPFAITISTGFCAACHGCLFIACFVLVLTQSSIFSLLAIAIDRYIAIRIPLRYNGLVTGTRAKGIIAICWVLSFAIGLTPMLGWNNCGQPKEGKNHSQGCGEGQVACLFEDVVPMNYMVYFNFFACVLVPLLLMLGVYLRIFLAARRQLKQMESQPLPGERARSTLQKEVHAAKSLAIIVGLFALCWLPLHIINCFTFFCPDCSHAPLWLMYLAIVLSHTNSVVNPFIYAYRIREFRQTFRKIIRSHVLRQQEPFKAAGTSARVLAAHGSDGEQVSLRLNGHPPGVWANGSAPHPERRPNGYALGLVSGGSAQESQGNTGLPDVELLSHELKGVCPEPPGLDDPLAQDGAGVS

Take `Nc1nc(-c2ccco2)c2nnn(Cc3ccc4[nH]nnc4c3)c2n1`: the Ki – broadly, a measure of affinity in units of concentration, obtained from inhibition or displacement – at Adenosine receptor A2b amounted to 134 nM; at Adenosine receptor A1, 291 nM; on Adenosine receptor A2a, 11.9 nM; at Adenosine receptor A3 it was 3010 nM.
As for `Nc1nc(-c2ccco2)c2nnn(Cc3ccccc3F)c2n1`, the Ki is 109 nM on Adenosine receptor A2b, 105 nM on Adenosine receptor A1, 2.7 nM on Adenosine receptor A2a and 440 nM at Adenosine receptor A3. Also, in data set [1], the solubility (commonly the concentration that dissolves in the medium under given conditions) stood at 30 µM (≈ 9.31 µg/mL). The outcome in the data set with Rattus norvegicus and in the data set on Mus musculus was inactive. Besides, the Stability result in the data set with Liver microsomes is “Stable”.
Turning to `Cc1cnc(-c2nc(N)nc3c2nnn3Cc2ccccc2F)s1`, the Ki on Adenosine receptor A2b was determined as 199 nM; at Adenosine receptor A1 it was 86 nM; on Adenosine receptor A2a, 8.5 nM; at Adenosine receptor A3, 338 nM.
On the same counts, the results for `Nc1nc(-c2ccco2)c2nnn(Cc3cccc(F)c3F)c2n1` are 79 nM, 110 nM, 2.3 nM and 619 nM.
On the same counts, the results for `Nc1nc(-c2ccco2)c2nnn(Cc3ccc4[nH]ncc4c3)c2n1` are 206 nM, 190 nM, 8.6 nM and 2430 nM.
On the same counts, the results for `Nc1nc(-c2cccs2)c2nnn(Cc3ccccc3F)c2n1` are 248 nM, 154 nM, 8.2 nM and 871 nM.
With `Nc1nc(-c2ccco2)c2nnn(CC3CCCCC3)c2n1`, the Ki at Adenosine receptor A2b came to 634 nM; on Adenosine receptor A1, 230 nM; on Adenosine receptor A2a, 8.5 nM; on Adenosine receptor A3, 1140 nM.
On the same counts, the results for `COc1ccccc1Cn1nnc2c(-c3ccco3)nc(N)nc21` are 741 nM, 319 nM, 5.4 nM and 340 nM.
For `Nc1nc(-c2ncco2)c2nnn(Cc3ccccc3F)c2n1` the same measures were 836 nM, 599 nM, 41 nM and 2110 nM.
`Nc1nc(-c2ccco2)c2nnn(Cc3cccc(O)c3)c2n1`: the Ki on Adenosine receptor A2b worked out at 10 nM; on Adenosine receptor A1, 314 nM; at Adenosine receptor A2a, 4 nM; at Adenosine receptor A3, 491 nM.
On to `Nc1nc(-c2ccco2)c2nnn(Cc3ccco3)c2n1`, for which the Ki came to 192 nM at Adenosine receptor A2b, 77 nM at Adenosine receptor A1, 8.8 nM at Adenosine receptor A2a and 240 nM at Adenosine receptor A3.
For the molecule `COC(=O)c1cccc(Cn2nnc3c(-c4ccco4)nc(N)nc32)c1`, the Ki at Adenosine receptor A2b turned out to be 907 nM; on Adenosine receptor A1, 105 nM; on Adenosine receptor A2a, 4.1 nM; on Adenosine receptor A3 it was 1170 nM. Further, the solubility in data set [1] worked out at 30 µM (≈ 10.5 µg/mL). Moreover, in the data set with Liver microsomes, the Stability result is “Stable”.
Turning to `Nc1nc(-c2ccco2)c2nnn(Cc3ccccc3[N+](=O)[O-])c2n1`, the Ki at Adenosine receptor A2b is 383 nM; at Adenosine receptor A1 it was 400 nM; at Adenosine receptor A2a, 6.6 nM; at Adenosine receptor A3, 168 nM.
On the same counts, the results for `Nc1nc(-c2ccco2)c2nnn(Cc3ccc(N)c(F)c3)c2n1` are 43 nM, 120 nM, 0.7 nM and 1070 nM.
In the case of `Cc1csc(-c2nc(N)nc3c2nnn3Cc2ccccc2F)n1`, the Ki at Adenosine receptor A2b is 53 nM; at Adenosine receptor A1 it was 203 nM; at Adenosine receptor A2a it was 2.2 nM; on Adenosine receptor A3 it was 1260 nM.
On the same counts, the results for `Cc1cccc(Cn2nnc3c(-c4ccco4)nc(N)nc32)c1` are 254 nM, 45 nM, 3 nM and 360 nM.
On to `Nc1nc(-c2ccco2)c2nnn(Cc3cccc(C(=O)O)c3)c2n1`, for which the Ki at Adenosine receptor A2b turned out to be 2110 nM; on Adenosine receptor A1, 4140 nM; on Adenosine receptor A2a, 832 nM; at Adenosine receptor A3, 3810 nM.
Take `Nc1nc(-c2ccco2)c2nnn(Cc3cnccn3)c2n1`: the Ki on Adenosine receptor A2b was 1140 nM; at Adenosine receptor A1, 1170 nM; at Adenosine receptor A2a, 122 nM; on Adenosine receptor A3, 2220 nM.
For the molecule `Nc1nc(-c2nccs2)c2nnn(Cc3ccccc3F)c2n1`, the Ki at Adenosine receptor A2b is 271 nM; on Adenosine receptor A1, 553 nM; at Adenosine receptor A2a, 8.5 nM; at Adenosine receptor A3, 2200 nM. In data set [1], this molecule gave a solubility of 30 µM (≈ 9.82 µg/mL). Besides, the result in the data set on Rattus norvegicus and with Mus musculus was inactive.
As for `Nc1nc(-c2ccco2)c2nnn(Cc3c(F)cccc3F)c2n1`, the Ki on Adenosine receptor A2b stood at 24 nM; on Adenosine receptor A1, 42 nM; at Adenosine receptor A2a it was 1.9 nM; at Adenosine receptor A3, 203 nM.
Regarding `Nc1nc(-c2cncs2)c2nnn(Cc3ccccc3F)c2n1`, the Ki on Adenosine receptor A2b amounted to 423 nM; at Adenosine receptor A1 it was 894 nM; at Adenosine receptor A2a it was 31 nM; on Adenosine receptor A3 it was 1780 nM.
For `COc1cccc(Cn2nnc3c(-c4ccco4)nc(N)nc32)c1` the same measures were 643 nM, 77 nM, 1.8 nM and 563 nM.
For `Nc1ccc(Cn2nnc3c(-c4ccco4)nc(N)nc32)c(F)c1` the same measures were 23 nM, 190 nM, 3.5 nM and 685 nM.
Regarding `Nc1nc(-c2ccco2)c2nnn(Cc3cccc(C(F)(F)F)c3)c2n1`, the Ki on Adenosine receptor A2b was 259 nM; at Adenosine receptor A1 it was 100 nM; at Adenosine receptor A2a, 2.2 nM; on Adenosine receptor A3 it was 736 nM.
For `Nc1nc(-c2ccco2)c2nnn(Cc3cc(F)ccc3F)c2n1`, the Ki was 128 nM at Adenosine receptor A2b, 98 nM on Adenosine receptor A1, 2.2 nM at Adenosine receptor A2a and 450 nM on Adenosine receptor A3.
With `Nc1nc(-c2ccco2)c2nnn(Cc3ccc(N)c(O)c3)c2n1`, the Ki amounted to 84 nM on Adenosine receptor A2b, 249 nM at Adenosine receptor A1, 1.6 nM at Adenosine receptor A2a and 1360 nM at Adenosine receptor A3.
Take `Nc1nc(-c2ccco2)c2nnn(Cc3cccc(Cl)c3)c2n1`: the Ki at Adenosine receptor A2b stood at 160 nM; at Adenosine receptor A1, 76 nM; at Adenosine receptor A2a it was 2.3 nM; on Adenosine receptor A3, 269 nM.
On the same counts, the results for `NCc1ccc(Cn2nnc3c(-c4ccco4)nc(N)nc32)cc1` are 916 nM, 4910 nM, 241 nM and more than 10000 nM.
In data set [1], `Nc1nc(-c2ccco2)c2nn[nH]c2n1` yielded a solubility of 30 µM (≈ 6.07 µg/mL). Also, the result in the data set with Rattus norvegicus and with Mus musculus was inactive. The Stability result in the data set with Liver microsomes is “Stable”. Moreover, the values for the Ki at Adenosine receptor A1 and at Adenosine receptor A2a were 3620 nM and 194 nM, respectively.
Take `CC(=O)Nc1ccc(Cn2nnc3c(-c4ccco4)nc(N)nc32)cc1`: the Ki at Adenosine receptor A2b was found to be 443 nM; at Adenosine receptor A1, 2530 nM; at Adenosine receptor A2a, 116 nM; at Adenosine receptor A3, 2380 nM.
As for `Nc1nc(-c2ccco2)c2nnn(Cc3ccc4[nH]ccc4c3)c2n1`, the Ki at Adenosine receptor A2b was found to be 59 nM; at Adenosine receptor A1, 27 nM; on Adenosine receptor A2a, 1.1 nM; on Adenosine receptor A3, 606 nM.
With `N#Cc1cccc(Cn2nnc3c(-c4ccco4)nc(N)nc32)c1`, the Ki at Adenosine receptor A2b came to 630 nM; at Adenosine receptor A1 it was 132 nM; at Adenosine receptor A2a, 3.9 nM; at Adenosine receptor A3 it was 693 nM.
